Experimental data from ChEMBL document CHEMBL1165950, “Design and synthesis of new potent anticancer pyrazoles with high FLT3 kinase inhibitory selectivity” (Bioorg Med Chem, 2010).

Assays:
Format in all cases: functional
HCT-116 = assay: Cytotoxicity against human HCT116 cells assessed as cell growth at 100 nM after 48 hrs by sulforhodamine B assay; conditions: HCT-116, 48 h, read-out: Activity
RXF 393 [1] = assay: Cytotoxicity against human RXF393 cells assessed as cell growth at 100 nM after 48 hrs by sulforhodamine B assay; conditions: RXF 393, 48 h, read-out: Activity
MCF7 [2] = assay: Cytotoxicity against human MCF7 cells assessed as cell growth at 100 nM after 48 hrs by sulforhodamine B assay; conditions: MCF7, 48 h, read-out: Activity
SR [3] = assay: Cytotoxicity against human SR cells assessed as cell growth at 1 uM after 48 hrs by sulforhodamine B assay; conditions: read-out: Activity
SR [4] = assay: Cytotoxicity against human SR cells assessed as cell growth at 0.001 uM after 48 hrs by sulforhodamine B assay; conditions: read-out: Activity
A549 = assay: Cytotoxicity against human A549 cells assessed as cell growth at 0.001 uM after 48 hrs by sulforhodamine B assay; conditions: A549, 48 h, read-out: Activity
In short: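 NCI-60 five-dose screen. Cells were grown in RPMI 1640 with 5% FBS and 2 mM L-glutamine, plated at 5000–40,000 cells/well and preincubated for 24 h. Time-zero plates were TCA-fixed. DMSO-solubilized drug was added at five concentrations (10-fold or ½-log serial dilutions) for 48 h at 37 °C, 5% CO2. Cells were TCA-fixed, stained with 0.4% SRB and read at 515 nm. Percent growth used time-zero, control and test absorbances.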

NCI-H460 = assay: Cytotoxicity against human NCI-H460 cells assessed as cell growth at 1 uM after 48 hrs by sulforhodamine B assay; conditions: NCI-H460, 48 h, read-out: Activity
HCC 2998 [5] = assay: Cytotoxicity against human HCC2998 cells assessed as cell growth at 1 uM after 48 hrs by sulforhodamine B assay; conditions: HCC 2998, 48 h, read-out: Activity
SK-MEL-28 [6] = assay: Cytotoxicity against human SK-MEL-28 cells assessed as cell growth at 1 uM after 48 hrs by sulforhodamine B assay; conditions: SK-MEL-28, 48 h, read-out: Activity
SK-MEL-5 = assay: Cytotoxicity against human SK-MEL-5 cells assessed as cell growth at 1 uM after 48 hrs by sulforhodamine B assay; conditions: SK-MEL-5, 48 h, read-out: Activity
SK-MEL-28 [7] = assay: Cytotoxicity against human SK-MEL-28 cells assessed as cell growth at 0.001 uM after 48 hrs by sulforhodamine B assay; conditions: SK-MEL-28, 48 h, read-out: Activity
RXF 393 [8] = assay: Cytotoxicity against human RXF393 cells assessed as cell growth at 0.001 uM after 48 hrs by sulforhodamine B assay; conditions: RXF 393, 48 h, read-out: Activity
SR [9] = assay: Growth inhibition of human SR cells after 48 hrs by sulforhodamine B assay
In short: (§1)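 NCI 60-cell screen, five-dose mode. Cells grown in RPMI 1640 with 5% FBS and 2 mM L-glutamine and plated at 5000-40,000 cells/well according to doubling time. After 24 h preincubation, a Tz plate was TCA-fixed. Five concentrations (10-fold or 1/2 log dilutions) were applied for 48 h at 37 °C. SRB staining read at 515 nm. IC50 taken from [(Ti-Tz)/(C-Tz)]×100 = 50.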

HCC 2998 [10] = assay: Growth inhibition of human HCC2998 cells after 48 hrs by sulforhodamine B assay; conditions: HCC 2998, 48 h; for CC50: read-out: LC50 (the source's name); in short: as §1
SK-MEL-28 [11] = assay: Growth inhibition of human SK-MEL-28 cells after 48 hrs by sulforhodamine B assay; conditions: SK-MEL-28, 48 h; for CC50: read-out: LC50 (the source's name); in short: as §1
SR [12] = assay: Cytotoxicity against human SR cells assessed as cell growth at 100 nM after 48 hrs by sulforhodamine B assay; conditions: read-out: Activity
RXF 393 [13] = assay: Growth inhibition of human RXF393 cells after 48 hrs by sulforhodamine B assay; conditions: RXF 393, 48 h; in short: as §1
PC-3 [14] = assay: Growth inhibition of human PC3 cells after 48 hrs by sulforhodamine B assay; conditions: PC-3, 48 h; in short: as §1
MCF7 [15] = assay: Growth inhibition of human MCF7 cells after 48 hrs by sulforhodamine B assay; conditions: MCF7, 48 h; in short: as §1
CAKI-1 = assay: Cytotoxicity against human Caki1 cells assessed as cell growth at 1 uM after 48 hrs by sulforhodamine B assay; conditions: CAKI-1, 48 h, read-out: Activity
RXF 393 [16] = assay: Cytotoxicity against human RXF393 cells assessed as cell growth at 1 uM after 48 hrs by sulforhodamine B assay; conditions: RXF 393, 48 h, read-out: Activity
HOP-92 = assay: Cytotoxicity against human HOP92 cells assessed as cell growth at 10 uM; conditions: read-out: Activity
In short: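 Single-dose NCI-60 screen at 10 µM. Cells were grown in RPMI 1640 with 5% FBS and 2 mM L-glutamine, then treated for 48 h at 37 °C. Protein was measured by SRB staining with absorbance at 515 nm. Percentage growth was recorded, and inhibition percentage was calculated as 100 minus growth percentage.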

KM12 = assay: Cytotoxicity against human KM12 cells assessed as cell growth at 10 uM; conditions: read-out: Activity
In short: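 NCI-60 screen: cells grown in RPMI 1640 with 5% FBS and 2 mM L-glutamine, plated at 5000–40,000 cells/well according to doubling time, and preincubated 24 h at 37 °C, 5% CO2. The single 10 µM dose (DMSO stock) was added, then incubated 48 h. Cells were TCA-fixed and stained with 0.4% SRB, read at 515 nm, and growth % calculated against time-zero and control plates.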

[17] = Cytotoxicity against human […] cells assessed as cell growth at 10 uM after 48 hrs by sulforhodamine B assay; conditions: read-out: Activity
NCI-H226 = assay: Cytotoxicity against human NCI-H226 cells assessed as cell growth at 10 uM after 48 hrs by sulforhodamine B assay; conditions: NCI-H226, 48 h, read-out: Activity
HCC 2998 [18] = assay: Cytotoxicity against human HCC2998 cells assessed as cell growth at 10 uM after 48 hrs by sulforhodamine B assay; conditions: HCC 2998, 48 h, read-out: Activity
SF-295 = assay: Cytotoxicity against human SF295 cells assessed as cell growth at 10 uM after 48 hrs by sulforhodamine B assay; conditions: SF-295, 48 h, read-out: Activity
SK-MEL-28 [19] = assay: Cytotoxicity against human SK-MEL-28 cells assessed as cell growth at 10 uM after 48 hrs by sulforhodamine B assay; conditions: SK-MEL-28, 48 h, read-out: Activity
786-0 = assay: Cytotoxicity against human 786-0 cells assessed as cell growth at 10 uM after 48 hrs by sulforhodamine B assay; conditions: 786-0, 48 h, read-out: Activity
RXF 393 [20] = assay: Cytotoxicity against human RXF393 cells assessed as cell growth at 10 uM after 48 hrs by sulforhodamine B assay; conditions: RXF 393, 48 h, read-out: Activity
PC-3 [21] = assay: Cytotoxicity against human PC3 cells assessed as cell growth at 10 uM after 48 hrs by sulforhodamine B assay; conditions: PC-3, 48 h, read-out: Activity
MCF7 [22] = assay: Cytotoxicity against human MCF7 cells assessed as cell growth at 10 uM after 48 hrs by sulforhodamine B assay; conditions: MCF7, 48 h, read-out: Activity

Work on `COc1cc(C)cc(-c2c(-c3ccnc(-c4ccc(C(C)=O)cc4)c3)cnn2CC#N)c1` yielded a growth at 0.1 µM (HCT-116) of 73%, a growth at 0.1 µM (RXF 393 [1]) of 94% and a growth at 0.1 µM (MCF7 [2]) of 86%. The growth at 1 µM (SR [3]) was 18%, the growth at 0.001 µM (SR [4]) was 96% and the growth at 0.001 µM (A549) was 95%. The growth at 1 µM (NCI-H460) was -9%, the growth at 1 µM (HCC 2998 [5]) was 2% and the growth at 1 µM (SK-MEL-28 [6]) was 44%. For the same compound, the growth at 1 µM (SK-MEL-5) was -37%, the growth at 0.001 µM (SK-MEL-28 [7]) was 90% and the growth at 0.001 µM (RXF 393 [8]) was 86%. For the same compound, the GI50 (SR [9]) was 2.87 µM, the LC50 (concentration killing 50% of cells) (SR [9]) was over 100 µM and the TGI (SR [9]) was over 100 µM. The GI50 (HCC 2998 [10]) was 3.41 µM, the TGI (HCC 2998 [10]) was over 100 µM and the CC50 (HCC 2998 [10]) was over 100 µM. The GI50 (SK-MEL-28 [11]) was 7.66 µM, the TGI (SK-MEL-28 [11]) was over 100 µM and the CC50 (SK-MEL-28 [11]) was over 100 µM. For the same compound, the growth at 0.1 µM (SR [12]) was 77%, the GI50 (RXF 393 [13]) was 2.32 µM and the LC50 (concentration killing 50% of the starting cells) (RXF 393 [13]) was over 100 µM. It also gave a TGI (RXF 393 [13]) of 6.02 µM, a GI50 (PC-3 [14]) of 3.59 µM and an LC50 (concentration giving 50% net cell kill) (PC-3 [14]) of over 100 µM. It also gave a TGI (PC-3 [14]) of over 100 µM, a GI50 (MCF7 [15]) of 3.25 µM and an LC50 (MCF7 [15]) of over 100 µM. It also gave a TGI (MCF7 [15]) of over 100 µM, a growth at 1 µM (CAKI-1) of 29% and a growth at 1 µM (RXF 393 [16]) of -27%. It also gave a growth at 10 µM (HOP-92) of 23.5%, a growth at 10 µM (KM12) of 80.2% and a growth at 10 µM [17] of -1%. It also gave a growth at 10 µM (NCI-H226) of 35%, a growth at 10 µM (HCC 2998 [18]) of 5% and a growth at 10 µM (SF-295) of 35%. The growth at 10 µM (SK-MEL-28 [19]) was 46%, the growth at 10 µM (786-0) was 20% and the growth at 10 µM (RXF 393 [20]) was -27%. It also gave a growth at 10 µM (PC-3 [21]) of 27% and a growth at 10 µM (MCF7 [22]) of 17%.
For `Cc1cc(O)cc(-c2nn(CC#N)cc2-c2ccnc(-c3ccc(N(C)C)cc3)c2)c1`, the growth at 0.1 µM (HCT-116) was 87%, the growth at 0.1 µM (RXF 393 [1]) was 120% and the growth at 0.1 µM (MCF7 [2]) was 50%. For the same compound, the growth at 1 µM (SR [3]) was 17%, the growth at 0.001 µM (SR [4]) was 93% and the growth at 0.001 µM (A549) was 104%. It also gave a growth at 1 µM (HCC 2998 [5]) of 13%, a growth at 1 µM (SK-MEL-28 [6]) of 32% and a growth at 1 µM (SK-MEL-5) of -26%. The growth at 0.001 µM (SK-MEL-28 [7]) was 102%, the growth at 0.001 µM (RXF 393 [8]) was 100% and the GI50 (SR [9]) was 2.64 µM. For the same compound, the LC50 (concentration killing 50% of cells) (SR [9]) was over 100 µM, the TGI (SR [9]) was over 100 µM and the GI50 (HCC 2998 [10]) was 3.19 µM. For the same compound, the TGI (HCC 2998 [10]) was 13.2 µM, the CC50 (HCC 2998 [10]) was 37.2 µM and the GI50 (SK-MEL-28 [11]) was 5.22 µM. The TGI (SK-MEL-28 [11]) was 32.4 µM, the CC50 (SK-MEL-28 [11]) was over 100 µM and the growth at 0.1 µM (SR [12]) was 74%. For the same compound, the GI50 (RXF 393 [13]) was 2.87 µM, the LC50 (concentration killing 50% of the starting cells) (RXF 393 [13]) was over 100 µM and the TGI (RXF 393 [13]) was 61.4 µM. The GI50 (PC-3 [14]) was 3.77 µM, the LC50 (concentration giving 50% net cell kill) (PC-3 [14]) was over 100 µM and the TGI (PC-3 [14]) was 47.2 µM. The GI50 (MCF7 [15]) was 0.975 µM, the LC50 (MCF7 [15]) was 69.9 µM and the TGI (MCF7 [15]) was 13.9 µM. For the same compound, the growth at 1 µM (CAKI-1) was 9%, the growth at 1 µM (RXF 393 [16]) was -32% and the growth at 10 µM (HOP-92) was 32.4%. For the same compound, the growth at 10 µM (KM12) was 27.3%, the growth at 10 µM [17] was -28% and the growth at 10 µM (NCI-H226) was -38%. The growth at 10 µM (HCC 2998 [18]) was -98%, the growth at 10 µM (SF-295) was -54% and the growth at 10 µM (SK-MEL-28 [19]) was -31%. For the same compound, the growth at 10 µM (786-0) was -49%, the growth at 10 µM (RXF 393 [20]) was -46% and the growth at 10 µM (PC-3 [21]) was -9%. It also gave a growth at 10 µM (MCF7 [22]) of -61%.
